Assay results reported in publication PMC4591930 (Angewandte Chemie (International ed. in English), 2015).
Where a SMILES comes first, the peptide text is derived from it. [ ]: non-standard residue; d: D form. The star is where a group is joined. FITC = O=C1OC2(c3ccc(O)cc3Oc3cc(O)ccc32)c2ccc(NC(=S)*)cc21; Phe(4-F) = N[C@@H](Cc1ccc(F)cc1)C(=O)O; d2Nal = N[C@H](Cc1ccc2ccccc2c1)C(=O)O; dNle = CCCC[C@@H](N)C(=O)O

Key:
phosphorylation of MEK = test: EGF-stimulated MEK phosphorylation in H1299 cells; assay type: cell-based, human
Method in brief: (§1)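 H1299 cells exposed to a range of test compound concentrations for 10 min, then stimulated with EGF (50 ng/ml) for 5 min before lysis. Phospho-Akt (Thr308) and phospho-MEK detected by immunoblot, with total Akt and MEK blotted alongside.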

caspase-3 activity = test: Caspase-3 activity in H1299 cells; assay type: cell-based, human; conditions: 10 μM, 3 h
Ras-B-Raf interaction = test: Ras-B-Raf co-immunoprecipitation in H358 cells; assay type: cell-based, human; conditions: anti-Ras precipitation, anti-B-Raf immunoblot
Method in brief: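 H358 lung cancer cells treated with increasing test compound concentrations. Lysates immunoprecipitated with anti-Ras antibody and co-precipitated B-Raf detected by anti-B-Raf immunoblot. Whole-cell lysate blotted alongside.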

H1299 cells = test: Annexin-FITC / propidium iodide flow cytometry of treated H1299 cells; assay type: cell-based, human; conditions: 10 μM, 3 h
lung cancer cells [1] = test: Cell permeability of hits; assay type: cell-based, human; conditions: qualitative
Method in brief: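 A549 lung cancer cells given 5 μM FITC-labelled test compound for 30 min. Uptake viewed live by confocal microscopy with DRAQ5 nuclear counterstain. Total cell-associated fluorescence measured by flow cytometry against untreated control cells.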

Ras-Raf interaction = Ras-Raf interaction (Homo sapiens, UniProt P01116, G12V); test: Homogeneous time-resolved fluorescence; assay type: binding; conditions: Gln-8 replaced with L- or D-arginine, versus 9A1-4
Ras-Raf interaction, sequence (P01116 1-188 isoform P01116-2 G12V): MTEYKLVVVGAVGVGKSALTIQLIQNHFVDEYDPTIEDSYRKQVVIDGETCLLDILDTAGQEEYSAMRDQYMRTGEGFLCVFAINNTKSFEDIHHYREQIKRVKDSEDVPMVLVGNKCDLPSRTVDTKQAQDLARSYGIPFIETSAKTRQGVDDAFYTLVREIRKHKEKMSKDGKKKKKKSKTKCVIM

[2] = test system: phosphorylation of Akt at Thr308; test: EGF-stimulated Akt Thr308 phosphorylation in H1299 cells; assay type: cell-based, human
Method in brief: as §1

K-Ras = K-Ras (Homo sapiens, UniProt P01116, G12V); test: Fluorescence anisotropy; assay type: binding; conditions: fluorescence anisotropy in solution
K-Ras, sequence (P01116 1-188 isoform P01116-2 G12V): as above

lung cancer cells [3] = test: Anti-proliferative activity against lung cancer cells; assay type: cell-based, human; conditions: qualitative
A549 lung cancer cells = test: Flow cytometry of cellular uptake of FITC-labeled peptides; assay type: cell-based, human; conditions: 5 μM, 30 min
[4] = molecular target: panel of five arbitrarily selected control proteins; test: FA binding to control proteins

## CCCC[C@H]1NC(=O)[C@H]([C@@H](C)O)NC(=O)[C@@H](C)NC(=O)[C@H](CCCNC(=N)N)NC(=O)[C@H](CCCNC(=N)N)NC(=O)[C@H](CCCNC(=N)N)NC(=O)[C@@H](Cc2ccc3ccccc3c2)NC(=O)[C@H](CCCNC(=N)N)NC(=O)[C@H](Cc2ccc(F)cc2)NC(=O)[C@H](Cc2c[nH]c3ccccc23)NC(=O)[C@H](CCC(N)=O)NC1=O [9A5] (cyclo(QW[Phe(4-F)]R[d2Nal]RRR[dA]T[dNle]))
Phosphorylation of MEK; H1299 cells
  concentration abolishing MEK phosphorylation: ≥ 12 µM
Phosphorylation of MEK; time-course experiment
  exposure time at which dephosphorylation of MEK was largely complete: 10 min
caspase-3 activity
  fold increase in caspase-3 activity: 2.3 fold
Ras-B-Raf interaction
  inhibition of Ras-B-Raf interaction in cells: dose-dependently inhibited
H1299 cells
  annexin-FITC and propidium iodide staining: positive
Lung cancer cells [1]
  cell permeability: improved cell permeability
Ras-Raf interaction
  fold higher affinity for K-Ras: ~ 4 fold
[2]; H1299 cells
  concentration abolishing Akt Thr308 phosphorylation: ≥ 12 µM
[2]; time-course experiment
  exposure time at which dephosphorylation of Akt was largely complete: 10 min

## CCCC[C@H]1NC(=O)[C@H]([C@@H](C)O)NC(=O)[C@@H](C)NC(=O)[C@@H](CCCNC(=N)N)NC(=O)[C@H](CCCNC(=N)N)NC(=O)[C@H](CCCNC(=N)N)NC(=O)[C@@H](Cc2ccc3ccccc3c2)NC(=O)[C@H](CCCNC(=N)N)NC(=O)[C@H](Cc2ccc(F)cc2)NC(=O)[C@H](Cc2c[nH]c3ccccc23)NC(=O)[C@H](CCC(N)=O)NC1=O [9A6] (cyclo(QW[Phe(4-F)]R[d2Nal]RR[dR][dA]T[dNle]))
Lung cancer cells [1]
  cell permeability: improved cell permeability
Ras-Raf interaction
  fold higher affinity for K-Ras: ~ 4 fold

## CCCC[C@H]1NC(=O)[C@H]([C@@H](C)O)NC(=O)[C@@H](C)NC(=O)[C@H](CCC(N)=O)NC(=O)[C@H](CCCNC(=N)N)NC(=O)[C@H](CCCNC(=N)N)NC(=O)[C@@H](Cc2ccc3ccccc3c2)NC(=O)[C@H](CCCNC(=N)N)NC(=O)[C@H](Cc2ccc(F)cc2)NC(=O)[C@H](Cc2c[nH]c3ccccc23)NC(=O)[C@@H](CO)NC1=O [9A] (cyclo([dS]W[Phe(4-F)]R[d2Nal]RRQ[dA]T[dNle]))
K-Ras
  binding to K-Ras: strong binding
Lung cancer cells [1]
  cell permeability: cell permeable
Lung cancer cells [3]
  anti-proliferative activity: weak anti-proliferative activity

## CCCC[C@H]1NC(=O)[C@H]([C@@H](C)O)NC(=O)[C@@H](C)NC(=O)[C@H](CCCNC(=N)N)NC(=O)[C@H](CCCNC(=N)N)NC(=O)[C@H](CCCCNC(=S)Nc2ccc3c(c2)C(=O)OC32c3ccc(O)cc3Oc3cc(O)ccc32)NC(=O)[C@@H](Cc2ccc3ccccc3c2)NC(=O)[C@H](CCCNC(=N)N)NC(=O)[C@H](Cc2ccc(F)cc2)NC(=O)[C@H](Cc2c[nH]c3ccccc23)NC(=O)[C@H](CCC(N)=O)NC1=O [FITC-9A5] (cyclo(QW[Phe(4-F)]R[d2Nal]K(FITC)RR[dA]T[dNle]))
A549 lung cancer cells
  fold more efficient cell entry than FITC-9A54: ~ 5 fold
[4]
  Kd: ≥ 30 µM
